Screening data as filed in PubChem BioAssay.
TAAR1 antagonist: human TAAR1 antagonists, primary screen, Fluo-8 calcium fluorescence, CHO RD-HGA16 cells | antagonist | inhibition, % at 3 µM | 360,000 tested, 1.5% active | AID 624466, 2012;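 active = inhibition above a per-plate cutoff, the mean inhibition of test compounds on that plate plus 3 SD, cut at about 49% in these data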;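 also: 0% = DMSO plus EC80 beta-PEA response and 100% = DMSO alone without agonist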
Target sequence (Q96RJ0 whole entry, looked up): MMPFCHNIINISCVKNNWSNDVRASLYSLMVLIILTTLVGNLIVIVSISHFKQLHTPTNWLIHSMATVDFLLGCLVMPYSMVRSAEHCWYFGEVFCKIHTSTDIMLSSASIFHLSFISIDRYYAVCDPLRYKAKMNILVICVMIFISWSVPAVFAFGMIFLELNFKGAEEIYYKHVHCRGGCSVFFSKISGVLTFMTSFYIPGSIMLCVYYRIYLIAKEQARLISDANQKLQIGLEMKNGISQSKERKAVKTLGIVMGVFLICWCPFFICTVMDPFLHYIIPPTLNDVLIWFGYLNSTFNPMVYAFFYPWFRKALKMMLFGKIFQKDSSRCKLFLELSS
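Test system: RD-HGA16 CHO cells with stable hTAAR1 and Gα16 / Probe or stimulus: EC80 β-phenethylamine stimulus / Times: seeding 17-24 h prior, 75-min 37 °C, 30-min RT dye loading / Detection: Fluo-8 calcium-sensitive fluorescence / Read-out basis: % inhibition scaled between DMSO and EC80 PEA controls / Repeats: singlicate, one well per test compound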
OX1R antag-1: OX1R (HCRTR1) antagonists, primary screen, fluorescence, CHO/OX1R cells, Fluo-8 calcium, orexin A | Orexin/Hypocretin receptor type 1 (Homo sapiens), O43613 | Fluo-8 calcium fluorescence | inhibition, % at 5 µM | 330,000 tested, 0.43% active | AID 434989, 2010;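 active = inhibition above its plate's threshold, mean inhibition of all tested compounds on the plate plus 3 SD, cut at about 37% in these data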;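 also: 0% = orexin A challenge wells and 100% = SB-334867-A antagonist wells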
TAAR1 agonist: human TAAR1 agonists, primary screen, Fluo-8 calcium fluorescence, CHO RD-HGA16 cells | Trace amine-associated receptor 1 (Homo sapiens), Q96RJ0 | vehicle wells 0%, saturating PEA agonist 100% | activation, % at 3 µM | 360,000 tested, 0.99% active;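 active = activation above the mean activation of all test compounds in the run plus 3 SD, cut at about 38% in these data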
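Repeats: no replicates (n 1) | Material: CHO-derived RD-HGA16 cells with stable Gα16 and human TAAR1 | Technique: Kinetic Fluo-8 calcium fluorescence | Schedule: 17-24 h seeding, 75 min 37 °C dye, 30 min RT | Evaluation: % activation from peak over basal fluorescence ratio, DMSO-to-PEA scaled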
OX1R antag-2: antagonists of human orexin 1 receptor (OX1R) | Orexin/Hypocretin receptor type 1 (Homo sapiens), O43613 | OX1R-expressing cells, FRET antagonist read-out | inhibition, % at 6.6 µM | 330,000 tested, 1.8% active | AID 485270, 2010; in the data active = inhibition mostly above about 38%, no sharp cut-off; inactive = mostly below about 40%;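 also: 0% = agonist challenge alone and 100% = reference antagonist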
GalR3 antag: GalR3 antagonists in HEK293 cells, primary screen, cell-based, fluorescence readout. inhibition, % at 3 µM. HEK293 GalR3-CNG cAMP membrane potential fluorescence; galR3 body fused to GalR1 C-terminus. 360,000 tested, 0.44% active. Galanin receptor type 3 (Homo sapiens), O60755. AID 651719, 2012;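 active = inhibition above the screen-wide average plus 3 SD, cut at about 13% in these data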;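 also: forskolin and galanin both at EC90 stimulate the cells; cAMP rise reported by CNG channel membrane potential dye signal; 0% = forskolin plus galanin with DMSO and 100% = forskolin alone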
CHO parental Ca: ATP-evoked calcium signal inhibitors, parental CHO, primary screen, counter-screen for OX1R antagonist project, cell-based, fluorescence, Fluo-8 calcium dye. parental CHO-K1, ATP-induced calcium, Fluo-8 fluorescence. inhibition, % at 5.6 µM. 330,000 tested, 0.63% active;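 active = inhibition above that plate's mean sample inhibition plus 3 SD, cut at about 26% in these data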;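 also: 0% = ATP-challenged DMSO wells and 100% = DMSO wells without ATP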
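Material: Parental CHO cells | Reagent: ATP | Compound dosing: Single nominal dose of 5.6 µM per compound | Detection: Intracellular calcium via Fluo-8 no-wash fluorescent dye | Read-out: % inhibition of ATP-induced calcium mobilization | Benchmarks: Low control ATP plus DMSO, high control DMSO only | Replicates: Singlicate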
OX1R HTRF confirm: OX1R (HCRTR1) antagonists, confirmation, cell-based, HTRF; shares compounds with OX1R antag-2; OX1R-expressing cells, HTRF antagonist assay; inhibition, % at 6.6 µM; 1,800 tested, 49% active; in the data active = inhibition above about 55%;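 also: CHO cells expressing OX1R stimulated with orexin A at about EC80; 0% = agonist challenge alone and 100% = reference antagonist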
CHO-K1 HTRF cnt: signal inhibition in parental CHO-K1 cells, counter-screen for OX1R antagonist project, cell-based, HTRF; shares compounds with OX1R antag-2; HTRF counterscreen; inhibition, % at 6.6 µM; 1,800 tested, 48% active; in the data active = inhibition above about 17%;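 also: 0% = agonist challenge with vehicle and 100% = vehicle alone without agonist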
An asterisk follows results filed as active; x = no result shown. Only some compounds are listed: those with a hit (about 4.2% of all), similar ones and a draw of the others.

SMILES	TAAR1 antagonist	OX1R antag-1	TAAR1 agonist	OX1R antag-2	GalR3 antag	CHO parental Ca	OX1R HTRF confirm	CHO-K1 HTRF cnt
COc1cc(C(c2c(C)[nH][nH]c2=O)c2c(C)[nH][nH]c2=O)cc([N+](=O)[O-])c1O	-23	-8	1	78*	0	-4	35	44*
COc1ccc2c(c1)c[n+](C)c1c3cc(OC)c(OC)cc3ccc21	8	x	1	x	-6	x	x	x
N#Cc1cc([N+](=O)[O-])cnc1N(CCO)CCO	1	-13	0	82*	-2	-2	34	22*
CC(=O)c1sc(N/N=C\c2c(O)ccc3ccccc23)nc1C	10	-2	8	85*	-6	2	58*	7
O=C(Cc1ccc([N+](=O)[O-])cc1)Nc1ccc(Cl)cc1	-5	4	2	17	1	6	x	x
Cc1ccc(C)c(NC(=O)c2cc(S(=O)(=O)N3CCCCC3)c[nH]2)c1	-24	-10	1	15	2	-2	x	x
CCn1c(=O)cc(OCC(=O)Nc2ccc3c(c2)OCCO3)c2ccccc21	8	-15	17	10	-3	-3	x	x
COCC(=O)Nc1nc2ccccc2s1	12	-17	4	17	-4	-3	x	x
CCC(Oc1ccccc1)C(=O)Nc1ncc([N+](=O)[O-])s1 (configuration not stated)	-19	3	15	79*	-8	9	29	15
COc1ccc(-n2nc(C(=O)NCC(=O)N3CCN(c4ccccc4)CC3)c3ccccc3c2=O)cc1OC	36	-39	8	17	-6	-20	x	x
COC(=O)c1ccccc1NC(=O)c1cc[n+](C)cc1	-10	-5	1	83*	-3	1	33	49*
COC(=O)C(Cc1c[nH]c2ccccc12)NC(C)=O (configuration not stated)	2	-16	2	34	-3	-1	x	x
Cc1c(Nc2ccc3nonc3c2[N+](=O)[O-])c(=O)n(-c2ccccc2)n1C	6	-32	3	195*	5	-18	53	87*
CC1=C(C(=O)Nc2cccnc2)C(c2ccc(C(C)C)cc2)n2ncnc2N1 (configuration not stated)	3	x	2	x	-1	x	x	x
O=C(CCNS(=O)(=O)c1cccc2nsnc12)NC1CCN(Cc2ccccc2)CC1	-17	-26	0	78*	-2	-24	36	53*
CCCCC[n+]1ccn(C2=C([O-])c3ccccc3C(=O)/C2=N\S(=O)(=O)c2ccccc2)c1	-3	-30	2	100*	-3	-31	47	52*
NS(=O)(=O)c1ccc(NCCCn2ccnc2)c([N+](=O)[O-])c1	-3	7	0	80*	-5	7	52	50*
O=C(Cn1cc(C(F)(F)F)ccc1=O)NC1CCCC1	2	12	1	2	-5	-12	x	x
O=C(NCc1ccco1)C(NS(=O)(=O)c1cccc2nsnc12)c1ccccc1 (configuration not stated)	2	-28	3	92*	-3	-29	61*	28*
O=C(CNC(=O)c1ccccc1F)N/N=C/c1ccc2c(c1)OCO2	-12	-13	1	21	-6	8	x	x
Cn1c(C(=O)N[C@@H](Cc2ccccc2)C(=O)O)cc2cc(Cl)ccc21	-17	-8	7	5	-7	-8	x	x
